The target in experiment [1] is human TopBP1 BRCT5, 641-746 (UniProt Q92547). Nature of the experiment: fluorescence polarization titration. Particulars: reference: pSer304 peptide mock-treated without λ phosphatase; sites S304. (In general: Fluorescence polarisation rises when a labelled molecule tumbles more slowly, as on binding a larger partner.)
Another experiment addresses GST-hTopBP1 BRCT5 WT (Homo sapiens, UniProt Q92547). In words: Fluorescence polarization binding, GST-hBRCT5 WT.
The target in another experiment is GST-hBRCT5 M689A (Homo sapiens, UniProt Q92547, M689A). In words: Fluorescence polarization binding, GST-hBRCT5 M689A.
Sequence of GST-hBRCT5 M689A (Q92547 641-746 M689A): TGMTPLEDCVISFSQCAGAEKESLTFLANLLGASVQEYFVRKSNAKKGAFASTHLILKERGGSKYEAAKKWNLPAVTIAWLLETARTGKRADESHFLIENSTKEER
Experiment [2] deals with TopBP1 BRCT4/5, untagged and GST-tagged forms (Homo sapiens, UniProt Q92547). Nature of the experiment: Fluorescence polarization binding, untagged and GST-tagged TopBP1 forms compared. The method in brief:
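Untagged BRCT4/5 was prepared by overnight PreScission cleavage of the GST fusion at 4 °C, then anion exchange at pH 7.0, glutathione-bead removal of GST, and gel filtration. Read-out was ex 485/em 538 nm; KD was curve-fitted and averaged over ≥3 measurements.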

The target in experiment [3] is T1, GST-human TopBP1 BRCT5 (641-746), wild type (human, UniProt Q92547 641-746). In words: fluorescence polarisation.
T1 sequence (Q92547 641-746): as the sequence (Q92547 641-746 M689A) above, with A49M counted along it
Experiment [4] has as its target GST-human TopBP1 BRCT5 A707D (human, UniProt Q92547 641-746, A707D). Nature of the experiment: fluorescence polarisation.
Experiment [5] concerns the target GST-human TopBP1 BRCT5 S654A (human, UniProt Q92547 641-746, S654A). Nature of the experiment: fluorescence polarisation.
Experiment [6] addresses GST-human TopBP1 BRCT5 A707K (human, UniProt Q92547 641-746, A707K). In words: fluorescence polarisation.
Experiment [7] deals with GST-human TopBP1 BRCT5 K704A (human, UniProt Q92547 641-746, K704A). Nature of the experiment: fluorescence polarisation.
Sequence of GST-human TopBP1 BRCT5 K704A (Q92547 641-746 K704A): as the sequence (Q92547 641-746 M689A) above, with A49M, K64A counted along it
For experiment [8], the target named is T2, mouse TopBP1 BRCT4/5 (553-749), untagged (mouse, UniProt Q6ZQF0 553-749).
T2 sequence (looked up): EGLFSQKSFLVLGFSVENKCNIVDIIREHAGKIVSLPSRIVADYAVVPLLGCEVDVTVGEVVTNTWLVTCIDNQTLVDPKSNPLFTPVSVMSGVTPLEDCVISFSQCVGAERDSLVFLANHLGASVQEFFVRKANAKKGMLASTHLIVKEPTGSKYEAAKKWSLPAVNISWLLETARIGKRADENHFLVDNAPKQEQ
Nature of the experiment: fluorescence polarisation.

For experiment [9], the target named is GST-human TopBP1 BRCT4/5 (549-746) (human, UniProt Q92547 549-746). In words: fluorescence polarisation.
Sequence of GST-human TopBP1 BRCT4/5 (549-746) (Q92547 549-746): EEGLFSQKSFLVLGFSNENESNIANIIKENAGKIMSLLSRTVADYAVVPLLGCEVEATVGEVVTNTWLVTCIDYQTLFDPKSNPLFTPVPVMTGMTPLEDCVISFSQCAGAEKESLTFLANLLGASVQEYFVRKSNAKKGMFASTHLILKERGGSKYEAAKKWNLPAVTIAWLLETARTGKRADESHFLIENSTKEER
The target in experiment [10] is GST-human TopBP1 BRCT5 R681E/K682E (human, UniProt Q92547 641-746, R681E | K682E). In words: fluorescence polarisation.
Sequence of GST-human TopBP1 BRCT5 R681E/K682E (Q92547 641-746 R681E/K682E): as the sequence (Q92547 641-746 M689A) above, with R41E, K42E, A49M counted along it
Experiment [11] has as its target GST-human TopBP1 BRCT5 K686E/K687E (human, UniProt Q92547 641-746, K686E | K687E). In words: fluorescence polarisation.
The target of experiment [12] is T1, GST-human TopBP1 BRCT5 (641-746), wild …. In words: fluorescence polarisation. This is another data set of the same source.
Experiment [13] deals with GST-human TopBP1 BRCT5 Y678A (human, UniProt Q92547 641-746, Y678A). Nature of the experiment: fluorescence polarisation.
Sequence of GST-human TopBP1 BRCT5 Y678A (Q92547 641-746 Y678A): as the sequence (Q92547 641-746 M689A) above, with Y38A, A49M counted along it
Experiment [14] has as its target GST-human TopBP1 BRCT5 M689A (human, UniProt Q92547 641-746, M689A). Nature of the experiment: fluorescence polarisation.
The target of experiment [15] is human TopBP1 BRCT4/5 (549-746), untagged (human, UniProt Q92547 549-746). In words: fluorescence polarisation.
Sequence of human TopBP1 BRCT4/5 (549-746), untagged (Q92547 549-746): as the sequence (Q92547 549-746) above
Experiment [16] deals with T1, GST-human TopBP1 BRCT5 (641-746), wild …. In words: fluorescence polarisation. The source holds these as a separate data set.

What is called Kd is the constant that tells how readily two partners part at equilibrium. Lower therefore signals tighter binding.

“And” between values parts separate entries of the source, which are not always exact repeats. Equal entries are not always repeated. Where two headings read alike, the source gives them in different places. Square brackets hold non-standard residues; d marks the D form. Peptide text beside a SMILES is read from it. * marks the point of attachment. FITC = O=C1OC2(c3ccc(O)cc3Oc3cc(O)ccc32)c2ccc(NC(=S)*)cc21; pT = C[C@@H](OP(=O)(O)O)[C@H](N)C(=O)O; pS = N[C@@H](COP(=O)(O)O)C(=O)O

Sequence of GST-hTopBP1 BRCT5 WT (Q92547 641-746): as the sequence (Q92547 641-746 M689A) above, with A49M counted along it
Sequence of GST-human TopBP1 BRCT5 K686E/K687E (Q92547 641-746 K686E/K687E): as the sequence (Q92547 641-746 M689A) above, with K46E, K47E, A49M counted along it
Sequence of GST-human TopBP1 BRCT5 A707D (Q92547 641-746 A707D): as the sequence (Q92547 641-746 M689A) above, with A49M, A67D counted along it
Sequence of GST-human TopBP1 BRCT5 A707K (Q92547 641-746 A707K): as the sequence (Q92547 641-746 M689A) above, with A49M, A67K counted along it
Sequence of GST-human TopBP1 BRCT5 M689A (Q92547 641-746 M689A): as the sequence (Q92547 641-746 M689A) above
Sequence of GST-human TopBP1 BRCT5 S654A (Q92547 641-746 S654A): as the sequence (Q92547 641-746 M689A) above, with S14A, A49M counted along it
Sequence of TopBP1 BRCT4/5, untagged and GST-tagged forms (Q92547 549-746): as the sequence (Q92547 549-746) above

As to “BLM (Bloom syndrome, RecQ-like helicase) 297-309 (from UniProt P54132) λ phosphatase-treated pSer304 peptide”, the KD entry in experiment [1] is reported as “weaker; reference 2.6 ± 0.4”.
Take `CC[C@H](C)[C@H](NC(=O)[C@@H](NC(=O)[C@H](CCC(=O)O)NC(=O)[C@H](CCC(=O)O)NC(=O)[C@@H]1CCCN1C(=O)[C@H](CO)NC(=O)[C@@H]1CCCN1C(=O)[C@@H]1CCCN1C(=O)[C@@H](NC(=O)[C@H](Cc1ccccc1)NC(=O)[C@H](CC(=O)O)NC(=O)[C@@H](NC(=O)[C@H](CC(=O)O)NC(=S)Nc1ccc2c(c1)C(=O)OC21c2ccc(O)cc2Oc2cc(O)ccc21)[C@@H](C)O)C(C)C)[C@@H](C)CC)C(N)=O` [Ser304] ({FITC}-DTDFVPPSPEEII-NH2): at GST-hTopBP1 BRCT5 WT (KD, FP, BLM pSer304 peptide treated with λ phosphatase, 1 hour at 30 °C), the Kd is no less than 60 µM.
Consider `CC[C@H](C)[C@H](NC(=O)[C@H](Cc1ccccc1)NC(=O)CNC(=S)Nc1ccc2c(c1)C(=O)OC21c2ccc(O)cc2Oc2cc(O)ccc21)C(=O)N[C@@H](CC(=O)O)C(=O)N[C@@H](COP(=O)(O)O)C(=O)N[C@@H](CC(=O)O)C(=O)N[C@H](C(=O)N[C@@H](CC(=O)O)C(=O)N[C@H](C(=O)N[C@@H](CCC(=O)O)C(=O)N[C@@H](CCC(=O)O)C(=O)N[C@@H](CCC(=O)O)C(N)=O)C(C)C)[C@@H](C)OP(=O)(O)O` [MDC1, reference compound] ({FITC}-GFID[pS]D[pT]DVEEE-NH2), for which the Kd on GST-hTopBP1 BRCT5 WT and at GST-hBRCT5 M689A was 15 ± 1 µM each time.
At GST-hTopBP1 BRCT5 WT, `CC(C)C[C@H](NC(=O)[C@H](CC(=O)O)NC(=O)[C@H](CCCCN)NC(=O)[C@H](COP(=O)(O)O)NC(=O)[C@@H](NC(=O)[C@H](CO)NC(=O)[C@H](CC(C)C)NC(=O)[C@@H](NC(=O)[C@H](CC(=O)O)NC(=O)[C@H](CCC(=O)O)NC(=O)[C@H](CCCCN)NC(=S)Nc1ccc2c(c1)C(=O)OC21c2ccc(O)cc2Oc2cc(O)ccc21)C(C)C)[C@@H](C)O)C(N)=O` [pSer338] ({FITC}-KEDVLST[pS]KDL-NH2) had a Kd of no less than 300 µM.
`CC[C@H](C)[C@H](NC(=O)[C@@H](NC(=O)[C@H](CCC(=O)O)NC(=O)[C@H](CCC(=O)O)NC(=O)[C@@H]1CCCN1C(=O)[C@H](COP(=O)(O)O)NC(=O)[C@@H]1CCCN1C(=O)[C@@H]1CCCN1C(=O)[C@@H](NC(=O)[C@H](Cc1ccccc1)NC(=O)[C@H](CC(=O)O)NC(=O)[C@@H](NC(=O)[C@H](CC(=O)O)NC(=S)Nc1ccc2c(c1)C(=O)OC21c2ccc(O)cc2Oc2cc(O)ccc21)[C@@H](C)O)C(C)C)[C@@H](C)CC)C(N)=O` [pSer304] ({FITC}-DTDFVPP[pS]PEEII-NH2) returned a Kd in [2] of 3 to 6 µM.
{FITC}-DTDFVPP[pS]PEEII-NH2 [FITC-labelled BLM pSer304 peptide (FITC-DTDFVPPpSPEEII-NH2)]: the Kd in experiment [3] was 2.6 µM and 3.7 µM; in [4], 320 ± 40 µM; in experiment [5] it was 33 ± 3 µM; in [6] it was 70 ± 20 µM; in experiment [7] it was 42 ± 3 µM; in experiment [8] it was 6 ± 2 µM. The Kd in experiment [9] turned out to be 6 ± 1 µM; in [10], 45 ± 2 µM; in [11], 36 ± 3 µM; in experiment [12] it was 3.9 ± 0.3 µM; in experiment [13], 18 ± 2 µM; in experiment [14], 53 ± 4 µM. This molecule also gave a Kd in experiment [15] of 3.2 ± 0.8 µM.
As to {FITC}-DTDFVPPSPEEII-NH2 [Unphosphorylated Ser304 BLM peptide (FITC-DTDFVPPSPEEII-NH2)], binding in experiment [16] was put at a Kd of 60 ± 10 µM.
As to {FITC}-KEDVLST[pS]KDL-NH2 [FITC-labelled BLM pSer338 peptide (FITC-KEDVLSTpSKDL-NH2)], the Kd in [12] was determined as 285 ± 10 µM.

The record behind these values is publication PMC6044410 (Structure (London, England : 1993), 2017).
